ChEMBL document CHEMBL2346503, “Synthesis and evaluation of novel (18)F-labeled spirocyclic piperidine derivatives as σ1 receptor ligands for positron emission tomography imaging” (J Med Chem, 2013)

Columns and labels:
[1] = test system: Brain; experiment: Metabolic stability in ICR mouse brain at 18.5 MBq, iv after 30 mins by HPLC analysis; format: ADME, organism-based; details: in vivo, 0.5 h
Outline: (§1)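 Male ICR mice given radiotracer iv (18.5 MBq, 0.2 mL), killed at 30 min. Brain and liver were homogenized in ice-cold PBS (0.01 M, pH 7.4) and extracted with ice-cold MeCN. Supernatants were filtered, concentrated and analysed by radio-HPLC on a C18 column, acetonitrile/water with 0.1% TFA (45:55), 1 mL/min.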

[2] = test system: Liver; experiment: Metabolic stability in ICR mouse liver assessed as retention time at 18.5 MBq, iv by HPLC analysis; format: ADME, organism-based; details: in vivo; outline: as §1
[3] = Metabolic stability in ICR mouse liver at 18.5 MBq, iv after 30 mins by HPLC analysis; format: ADME, organism-based; details: read-out: Stability; outline: as §1
[4] = Displacement of [3H]-1,3-di-o-tolylguanidine from rat liver sigma2 receptor by competitive binding assay
Outline: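 Rat liver homogenate as the σ2 source, with [3H]DTG as radioligand plus 10 μM dextrallorphan to mask σ1 sites, in a competition format. Ki values are mean ± SD of three experiments, each run in triplicate.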

[5] = species: Homo sapiens; experiment: Selectivity ratio of Ki for human sigma2 receptor to human sigma1 receptor
[6] = species: Rattus norvegicus; experiment: Selectivity ratio of Ki for rat liver sigma2 receptor to rat brain sigma1 receptor
Outline: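 Competition binding used rat brain homogenates for σ1 with (+)-[³H]pentazocine. Rat liver homogenates were used for σ2 with [³H]DTG, in the presence of 10 μM dextrallorphan to mask σ1 sites. Ki values are means ± SD of three experiments, each in triplicate. Selectivity is Ki(σ2)/Ki(σ1).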

[7] = target: T1, Sigma non-opioid intracellular receptor 1 (Homo sapiens, UniProt Q99720); experiment: Binding affinity to sigma1 receptor (unknown origin)
T1 sequence (Q99720 whole entry): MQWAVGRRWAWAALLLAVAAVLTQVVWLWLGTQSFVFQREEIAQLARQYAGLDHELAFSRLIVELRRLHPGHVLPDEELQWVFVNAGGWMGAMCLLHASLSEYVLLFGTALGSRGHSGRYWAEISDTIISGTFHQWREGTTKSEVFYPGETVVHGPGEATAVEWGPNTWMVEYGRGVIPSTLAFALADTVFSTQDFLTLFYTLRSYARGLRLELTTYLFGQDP
Outline: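 Radioligand competition binding on rat brain homogenates using (+)-[³H]pentazocine as the competing radioligand. Ki values are means ± SD of three experiments, each performed in triplicate.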

[8] = target: Sigma non-opioid intracellular receptor 1 (Rattus norvegicus, UniProt Q9R0C9); experiment: Displacement of (+)-[3H]pentazocine from rat brain sigma1 receptor by competitive binding assay
Sigma non-opioid intracellular receptor 1 (Rattus norvegicus, UniProt Q9R0C9), sequence (Q9R0C9 whole entry): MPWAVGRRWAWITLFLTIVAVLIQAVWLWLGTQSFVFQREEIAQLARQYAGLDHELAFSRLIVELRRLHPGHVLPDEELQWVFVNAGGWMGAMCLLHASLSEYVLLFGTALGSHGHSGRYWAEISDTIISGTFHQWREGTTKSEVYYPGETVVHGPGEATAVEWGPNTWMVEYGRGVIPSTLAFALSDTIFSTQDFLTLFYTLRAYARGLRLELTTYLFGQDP

[9] = Binding affinity to sigma2 receptor (unknown origin); design: species or system Homo sapiens
[10] = test system: Brain; experiment: Biodistribution in mouse brain after 5 mins by PET imaging analysis; format: ADME, organism-based; details: in vivo
[11] = Ratio of drug uptake from mouse brain to blood after 30 mins; format: ADME, tissue-based; details: brain and blood
Outline: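 Male ICR mice (n = 5 per time point) received an intravenous saline solution of the radiotracer (370 kBq, 0.1 mL). They were decapitated at 2, 30, 60 and 120 min. Brain, blood and other organs were weighed and γ-counted against diluted injectate aliquots, decay-corrected, and expressed as %ID/g of wet tissue (mean, SD). The brain/blood ratio is given at each time.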

[12] = test system: Brain; experiment: Biodistribution in iv dosed CD1 mouse brain after 30 mins in presence of haloperidol relative to control; format: ADME, organism-based; details: in vivo, 0.5 h
[13] = target: T1, Sigma non-opioid intracellular receptor 1; experiment: Binding affinity to human brain sigma1 receptor
[14] = test system: Liver microsomes; experiment: Metabolic stability in rat liver microsomes assessed as retention time by UPLC-MS analysis in presence of beta-NADP; format: ADME, Microsome
Outline: (§2)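 Rat liver microsomes (2 mg protein/mL) with 100 μM compound and an NADPH-generating system (2 mM β-NADPH, 20 mM glucose 6-phosphate, 2 U G6PDH, 12 mM MgCl₂) in 0.05 M Tris-HCl pH 7.4. Preincubated 3 min, then run 30 min at 37 °C and stopped with ice-cold methanol. Supernatant analysed by UPLC-ESI(+)-MS against compound-free blanks.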

[15] = test system: Liver microsomes; experiment: Metabolic stability in rat liver microsomes assessed as retention time at 100 uM by UPLC-MS analysis in presence of beta-NADPH; format: ADME, Microsome; outline: as §2
[16] = target: Vesicular acetylcholine transporter (Rattus norvegicus, UniProt Q62666); experiment: Displacement of (-)-[3H]-vesamicol from rat VAChT transfected in rat PC12 cells after 120 mins by competitive binding assay; format: cell-based, PC-12
Vesicular acetylcholine transporter, sequence (Q62666 whole entry): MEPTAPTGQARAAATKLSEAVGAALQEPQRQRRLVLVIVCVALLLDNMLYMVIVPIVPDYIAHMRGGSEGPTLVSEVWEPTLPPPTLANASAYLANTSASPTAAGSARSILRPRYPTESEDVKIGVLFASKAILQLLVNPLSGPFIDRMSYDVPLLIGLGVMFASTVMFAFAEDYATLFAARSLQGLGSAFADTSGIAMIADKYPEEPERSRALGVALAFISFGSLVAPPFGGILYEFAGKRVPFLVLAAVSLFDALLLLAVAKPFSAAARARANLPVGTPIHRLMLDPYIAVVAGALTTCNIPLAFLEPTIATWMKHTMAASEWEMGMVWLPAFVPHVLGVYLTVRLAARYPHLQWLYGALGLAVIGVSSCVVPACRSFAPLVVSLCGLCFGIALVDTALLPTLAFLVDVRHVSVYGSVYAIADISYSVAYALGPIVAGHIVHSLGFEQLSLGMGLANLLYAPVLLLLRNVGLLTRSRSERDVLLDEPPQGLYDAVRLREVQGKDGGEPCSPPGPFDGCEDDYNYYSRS
Outline: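 Membrane homogenates from PC12 cells stably expressing rat VAChT, with 1 nM (−)-[3H]vesamicol, test ligand at 10⁻¹¹–10⁻⁵ M, in 50 mM Tris-HCl pH 7.4, 120 min at room temperature. Nonspecific binding was defined with 10 μM (−)-vesamicol. Ki from Cheng–Prusoff; mean of two experiments, each in triplicate.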

[17] = Lipophilicity, log D of the compound at pH 7.4; format: physicochemical; details: buffer
Outline: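 Shake flask: radiotracer (370 kBq) in 3 mL 1-octanol plus 3 mL 0.05 M sodium phosphate buffer pH 7.4, vortexed 3 min at room temperature, then centrifuged. Both phases were gamma-counted and log D = log(cpm/mL octanol ÷ cpm/mL buffer). The octanol layer was repartitioned until values were consistent. Triplicate, repeated three times.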

[18] = test system: Brain; experiment: Biodistribution in iv dosed CD1 mouse brain after 15 mins by PET imaging analysis; format: ADME, organism-based; details: in vivo, 0.25 h
[19] = test system: Brain; experiment: Biodistribution in mouse brain after 60 mins in presence of haloperidol relative to control; format: ADME, organism-based; details: in vivo, 1 h
Outline: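 Male ICR mice (n = 5 per group) got saline (0.1 mL) or haloperidol (0.1 mL, 1.0 mg/kg) via tail vein 5 min before iv [18F]tracer (370 kBq, 0.1 mL, saline). Killed by decapitation at 60 min. Brain was weighed and gamma-counted with decay correction, giving %ID/g against diluted injectate. Control vs blocking compared by two-tailed independent Student's t test.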

[20] = Ratio of drug uptake from […] mouse brain to blood after 120 mins; format: ADME, tissue-based; details: brain and blood
Outline: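 Male ICR mice (n = 5 per time point) received [18F]tracer (370 kBq, 0.1 mL saline) iv and were decapitated at 2, 30, 60 and 120 min. Brain and blood were weighed and gamma-counted, decay-corrected and expressed as %ID/g against diluted injectate. The brain/blood ratio was taken from these %ID/g values.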

[21] = target: 3-beta-hydroxysteroid-Delta(8),Delta(7)-isomerase (Homo sapiens, UniProt Q15125); experiment: Binding affinity to EBP (unknown origin)
3-beta-hydroxysteroid-Delta(8),Delta(7)-isomerase, sequence (Q15125 whole entry): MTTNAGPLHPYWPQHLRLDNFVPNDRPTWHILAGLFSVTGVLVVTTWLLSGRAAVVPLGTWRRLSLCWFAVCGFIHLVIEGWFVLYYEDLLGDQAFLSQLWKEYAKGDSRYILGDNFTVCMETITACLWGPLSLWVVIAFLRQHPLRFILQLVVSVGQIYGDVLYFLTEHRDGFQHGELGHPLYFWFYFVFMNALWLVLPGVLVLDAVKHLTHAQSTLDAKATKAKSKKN

SMILES	Ki [4] [µM]	Ratio Ki [6]	Ki [8] [µM]	also measured
OCc1ccccc1C1(O)CCN(Cc2ccc(OCC[18F])cc2)CC1	–	–	–	Stability [1]: Unstable; Retention_time [2]: 4.68 min; remaining at 0.5 h [3]: 26.9%
O=C(CCCN1CCC(O)(c2ccc(Cl)cc2)CC1)c1ccc(F)cc1 [HALOPERIDOL]	0.0207	–	–	–
N#Cc1ccc(OCC2CCN(CCCF)CC2)cc1	–	–	–	Ratio Ki ([5]; tested as the 18F-labelled form): 33
N#Cc1ccc(OCC2CCN(C/C=C/I)CC2)cc1	–	–	–	Ratio Ki ([5]; tested as the 123I-labelled form): 58
Ic1ccc(CN2CCC3(CC2)OCc2ccccc23)cc1	0.34	123	0.00275	Ki [7]: 0.00275 µM; Ki [9]: 0.34 µM
Fc1ccc(CN2CCC3(CC2)OCc2ccccc23)cc1	0.106	182	0.00058	–
COc1cc(CCN2CCN(CCCc3ccccc3)CC2)ccc1O[11CH3]	–	–	–	Drug uptake [10]: 3.61 % ID/g; Kp at 0.5 h [11]: 11.6; Drug uptake [12]: 60%
N#Cc1ccc(OCC2CCN(C/C=C/[123I])CC2)cc1	–	–	–	Ki [13]: 0.00067 µM
OCc1ccccc1C1(O)CCN(Cc2ccc(OCCF)cc2)CC1	–	–	–	Retention_time [14]: 1.42 min
FCCOc1ccc(CN2CCC3(CC2)OCc2ccccc23)cc1	0.277	350	0.00079	Retention_time [15]: 1.82 min; Ki [16]: 0.631 µM
Oc1ccc(CN2CCC3(CC2)OCc2ccccc23)cc1	–	–	–	Retention_time [14]: 1.74 min
[125I]c1ccc(CN2CCC3(CC2)OCc2ccccc23)cc1	–	–	–	logD [17]: 3.06; Drug uptake [18]: 5.28 % ID/g
FCCOCCOCCOc1ccc(CN2CCC3(CC2)OCc2ccccc23)cc1	0.592	16	0.0375	–
N#Cc1ccc(OCC2CCN(CCC[18F])CC2)cc1	–	–	–	Ki [13]: 0.0043 µM
COc1ccc(CN2CCC3(CC2)OCc2ccccc23)cc1	0.276	162	0.0017	–
[18F]CCC1OC2(CCN(Cc3ccccc3)CC2)c2ccccc21 (centres undefined)	–	–	–	Drug uptake [10]: 3.88 % ID/g; Drug uptake [19]: 62%; Kp at 2 h [20]: 18.8
FCCOCCOc1ccc(CN2CCC3(CC2)OCc2ccccc23)cc1	0.86	16	0.0529	–
FCCOc1ccc(CN2CCC3(CC2)OCc2ccccc23)cn1	0.327	142	0.0023	–
COc1ccc(CCN2CCN(CCCc3ccccc3)CC2)cc1OC [[11C]SA4503]	–	–	–	Ki [21]: 0.00172 µM
